In ChEMBL document CHEMBL3102741, “A novel 2,3-diphenyl-4H-pyrido[1,2-a]pyrimidin-4-one derivative inhibits endothelial cell dysfunction and smooth muscle cell proliferation/activation” (Eur J Med Chem, 2014):
Active and inactive are the calls of the source. No cut-off for these calls is given here.

Experiments:
HUVEC [1] = experiment: Cytotoxicity against HUVEC assessed as cell viability at 10 to 50 uM after 24 to 72 hrs by WST-1 assay relative to untreated control; format: cell-based; settings: human
Summary of the method: (§1)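 HUVECs were exposed to compound (10, 25, 50 µM; 0.1% DMSO vehicle) for 24 h or 72 h. WST-1 premix was added for a further 2 h, and formazan absorbance was read at 450 nm as a measure of mitochondrial dehydrogenase activity. Three independent experiments, each with n = 6 replicates.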

HUVEC [2] = experiment: Cytotoxicity against HUVEC assessed as cell detachment at 10 to 50 uM after 72 hrs by phase-contrast microscopy; format: cell-based; settings: human
Summary of the method: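 After 72 h of treatment with compound at concentrations up to 50 µM, HUVEC morphology was examined by phase-contrast microscopy.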

HUVEC [3] = experiment: Cytotoxicity against HUVEC assessed as cell viability at 10 uM after 24 to 72 hrs by WST-1 assay relative to untreated control; format: cell-based; settings: human
Summary of the method: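 HUVECs (used up to fifth passage from primary culture) in 96-well plates exposed to compound for 24 h or 72 h, DMSO final ≤0.1% as vehicle; WST-1 premix added for further 2 h, absorbance at 450 nm; viability relative to untreated cells. Morphology also checked by phase-contrast microscopy. Mean of three independent experiments, each n = 6 replicates.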

HUVEC [4] = experiment: Cytotoxicity against HUVEC assessed as cell viability up to 50 uM after 24 to 72 hrs by WST-1 assay; format: cell-based; settings: human; summary of the method: as §1
HUVEC [5] = experiment: Antiinflammatory activity in HUVEC assessed as inhibition of TNF-alpha-induced VCAM1 expression incubated for 1 hr prior to TNF-alpha challenge measured after overnight incubation by enzyme immunoassay method; format: functional, Homo sapiens
Summary of the method: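 Confluent HUVECs in 96-well plates were pre-treated 1 h with compound (25 µM), then stimulated with TNF-α 10 ng/mL overnight. Cell-surface VCAM-1 was measured by cell-surface enzyme immunoassay. Three independent experiments, each with n = 8 replicates.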

HUVEC [6] = experiment: Cytotoxicity against HUVEC assessed as inhibition of ECGF-induced cell growth at 1 to 25 uM incubated for 1 hr prior to ECGF challenge measured after 48 hrs by BrdU incorporation assay relative to control; format: cell-based; settings: human
Summary of the method: (§2)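 Cells at about 70% confluence were serum-starved overnight, pre-treated 1 h with compound (1–25 µM), then grown with or without PDGF-BB (HAoSMCs) or ECGF (HUVECs), each at 20 ng/mL, for 48 h. Cells were BrdU-labelled, fixed and immunostained, and absorbance was read at 450 nm. Three experiments, n = 8 each.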

HUVEC [7] = experiment: Effect on TNF-alpha-induced COX-2 protein expression in HUVEC at 1 to 25 uM incubated for 1 hr prior to TNF-alpha challenge measured after overnight incubation by EIA assay relative to control; format: ADME, cell-based; settings: human
Summary of the method: (§3)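 Cells were pre-treated 1 h with compound, then stimulated overnight with PMA 10 nM, TNF-α 10 ng/mL (HUVECs) or PDGF-BB 20 ng/mL (HAoSMCs). Monolayers were fixed and permeabilized in cold acetone on ice for 2 min. They were probed with goat anti-COX-2 and then HRP anti-goat IgG, developed with TMB for 30 min, stopped with 0.18 M H2SO4, and read at 450 nm. Three experiments, n = 6 each.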

HUVEC [8] = experiment: Effect on PMA-induced COX-2 protein expression in HUVEC at 1 to 25 uM incubated for 1 hr prior to PMA challenge measured after overnight incubation by EIA assay relative to control; format: ADME, cell-based; settings: human; summary of the method: as §3
HUVEC [9] = experiment: Cytotoxicity against HUVEC at 1 to 25 uM after 48 hrs by BrdU incorporation assay relative to untreated control; settings: human
Homo sapiens [10] = species: Homo sapiens; experiment: Inhibition of PDGF-BB-induced COX-2 mRNA expression in HAoSMC at 1 to 25 uM incubated for 1 hr prior to PDGF-BB challenge measured after overnight incubation by RT-PCR analysis relative to control; format: functional
Summary of the method: (§4)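 Confluent cells (HAoSMCs at passages 20–30, HUVECs up to fifth passage) were pre-treated 1 h with compound (1, 10, 25 µM) or 0.1% DMSO, then stimulated with PMA 10 nM, PDGF-BB 20 ng/mL or TNF-α 10 ng/mL overnight. Total RNA was extracted and RT-PCR run with GAPDH co-amplified. Bands were quantified by densitometry and normalized to GAPDH. Three determinations.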

HUVEC [11] = experiment: Effect on TNF-alpha-induced COX-2 mRNA expression in HUVEC at 1 to 25 uM incubated for 1 hr prior to TNF-alpha challenge measured after overnight incubation by RT-PCR analysis relative to control; format: ADME, cell-based; settings: human; summary of the method: as §4
Homo sapiens [12] = species: Homo sapiens; experiment: Inhibition of PMA-induced COX-2 mRNA expression in HAoSMC at 1 to 25 uM incubated for 1 hr prior to PMA challenge measured after overnight incubation by RT-PCR analysis relative to control; format: functional; summary of the method: as §4
Homo sapiens [13] = species: Homo sapiens; experiment: Cytotoxicity against HAoSMC assessed as inhibition of PDGF-BB-induced cell growth incubated for 1 hr prior to PDGF-BB challenge measured after 48 hrs by BrdU incorporation assay; format: functional; summary of the method: as §2
[14] = molecular target: T1, Prostaglandin G/H synthase 2 (Homo sapiens) (UniProt P35354); experiment: Inhibition of COX2 in HUVEC assessed as TNF-alpha-induced PGE2 production at 1 to 25 uM incubated for 1 hr prior to TNF-alpha challenge measured after overnight incubation by competitive enzyme immunoassay
T1 sequence (whole entry): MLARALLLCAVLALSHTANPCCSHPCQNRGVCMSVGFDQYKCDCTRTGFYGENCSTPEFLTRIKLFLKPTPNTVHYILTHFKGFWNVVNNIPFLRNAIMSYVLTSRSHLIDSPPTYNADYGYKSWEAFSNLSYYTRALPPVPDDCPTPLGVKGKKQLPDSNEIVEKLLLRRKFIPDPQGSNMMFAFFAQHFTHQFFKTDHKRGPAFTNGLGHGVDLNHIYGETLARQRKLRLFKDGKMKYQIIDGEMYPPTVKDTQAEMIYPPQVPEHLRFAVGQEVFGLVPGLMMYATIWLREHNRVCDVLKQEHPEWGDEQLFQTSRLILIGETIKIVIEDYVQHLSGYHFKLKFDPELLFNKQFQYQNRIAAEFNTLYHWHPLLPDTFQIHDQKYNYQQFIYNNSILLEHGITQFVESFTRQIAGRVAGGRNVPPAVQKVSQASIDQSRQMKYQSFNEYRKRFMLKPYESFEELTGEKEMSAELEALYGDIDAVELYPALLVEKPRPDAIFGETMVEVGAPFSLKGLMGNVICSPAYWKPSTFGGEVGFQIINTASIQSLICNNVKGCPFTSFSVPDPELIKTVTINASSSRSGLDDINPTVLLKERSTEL
Summary of the method: (§5)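 Cells were pre-treated 1 h with compound (1–25 µM), then stimulated overnight with PMA 10 nM (HAoSMCs) or TNF-α 10 ng/mL (HUVECs). Conditioned medium was centrifuged, and PGE2 and PGI2 (as 6-keto-PGF1α) were measured by competitive EIA in pg/mL. Three independent experiments in duplicate.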

HUVEC [15] = experiment: Antiinflammatory activity in HUVEC assessed as reduction in TNF-alpha-induced VCAM1 mRNA expression at 10 to 25 uM incubated for 1 hr prior to TNF-alpha challenge measured after 4 hrs by RT-PCR analysis relative to control; format: functional, cell-based; settings: Homo sapiens
Summary of the method: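 HUVECs were pre-treated 1 h with compound, then exposed to TNF-α 10 ng/mL for 4 h. Total RNA was extracted and VCAM-1 with GAPDH amplified by RT-PCR (VCAM-1 30 cycles, 55 °C annealing). Bands were quantified by densitometry and normalized to GAPDH. Mean ± SEM of three determinations.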

Homo sapiens [16] = species: Homo sapiens; experiment: Inhibition of PMA-induced COX-2 protein expression in HAoSMC at 1 to 25 uM incubated for 1 hr prior to PMA challenge measured after overnight incubation by EIA assay relative to control; format: functional; summary of the method: as §3
[17] = molecular target: T1, Prostaglandin G/H synthase 2 (Homo sapiens); experiment: Inhibition of COX2 in HUVEC assessed as TNF-alpha-induced PGI2 production at 1 to 25 uM incubated for 1 hr prior to TNF-alpha challenge measured after overnight incubation by competitive enzyme immunoassay; summary of the method: as §5
Homo sapiens [18] = species: Homo sapiens; experiment: Antiinflammatory activity in HAoSMC assessed as inhibition of PMA-induced MMP-9 mRNA expression at 10 to 25 uM incubated for 1 hr prior to PMA challenge measured after overnight incubation by RT-PCR analysis; format: functional; summary of the method: as §4
[19] = molecular target: T1, Prostaglandin G/H synthase 2 (Homo sapiens); experiment: Inhibition of COX2 in HAoSMC assessed as PMA-induced PGE2 production at 1 to 25 uM incubated for 1 hr prior to PMA challenge measured after overnight incubation by competitive enzyme immunoassay; summary of the method: as §5
[20] = molecular target: Matrix metalloproteinase-9 (Homo sapiens) (UniProt P14780); experiment: Inhibition of PMA-induced MMP9 activity in HAoSMC at 25 uM after 24 hrs by gelatin zymography relative to control
Chain of Matrix metalloproteinase-9 (Homo sapiens) (P14780 whole entry): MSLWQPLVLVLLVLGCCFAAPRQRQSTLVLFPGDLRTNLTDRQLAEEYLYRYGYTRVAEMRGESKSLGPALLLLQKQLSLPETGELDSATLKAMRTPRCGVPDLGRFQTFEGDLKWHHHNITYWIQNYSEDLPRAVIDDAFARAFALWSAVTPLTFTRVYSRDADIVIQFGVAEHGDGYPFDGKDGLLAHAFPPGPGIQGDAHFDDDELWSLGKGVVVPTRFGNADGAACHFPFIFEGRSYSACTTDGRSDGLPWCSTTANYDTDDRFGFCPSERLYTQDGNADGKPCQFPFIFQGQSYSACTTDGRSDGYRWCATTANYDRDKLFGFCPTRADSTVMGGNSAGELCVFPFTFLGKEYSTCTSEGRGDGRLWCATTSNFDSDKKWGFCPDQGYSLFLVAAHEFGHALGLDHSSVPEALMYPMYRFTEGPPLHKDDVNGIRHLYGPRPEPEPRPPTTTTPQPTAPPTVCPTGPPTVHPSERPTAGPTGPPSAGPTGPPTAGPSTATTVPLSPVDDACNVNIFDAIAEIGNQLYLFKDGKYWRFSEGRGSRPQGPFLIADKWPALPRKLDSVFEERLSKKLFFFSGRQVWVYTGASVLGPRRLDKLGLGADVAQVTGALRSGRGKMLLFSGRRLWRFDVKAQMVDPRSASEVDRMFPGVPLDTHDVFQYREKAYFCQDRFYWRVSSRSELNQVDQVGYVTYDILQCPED
Summary of the method: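 HAoSMCs were treated with PMA 10 nM in serum-free medium, with or without compound (10, 25 µM), for 24 h. Conditioned medium ([…]) was run on 11% SDS-PAGE containing 0.1% gelatin at 125 V and 4 °C. Gels were washed in Triton X-100, incubated 24 h at 37 °C in Tris pH 7.5/CaCl2 buffer, and Coomassie-stained. Lysis bands were quantified by densitometry.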

HUVEC [21] = experiment: Effect on PMA-induced COX-2 mRNA expression in HUVEC at 1 to 25 uM incubated for 1 hr prior to PMA challenge measured after overnight incubation by RT-PCR analysis relative to control; format: ADME, cell-based; settings: human; summary of the method: as §4
Homo sapiens [22] = species: Homo sapiens; experiment: Inhibition of PDGF-BB-induced COX-2 protein expression in HAoSMC incubated for 1 hr prior to PDGF-BB challenge measured after overnight incubation by EIA assay relative to control; format: functional; summary of the method: as §3

Compound | Activity (HUVEC [1]) | Activity (HUVEC [2]) | Activity (HUVEC [4]) | inhibition (INH) (HUVEC [5]) | also measured
O=c1cc(-c2ccc(O)cc2)oc2cc(O)cc(O)c12 [APIGENIN] | Toxic | Toxic |  |  | Activity (HUVEC [3]): Toxic
O=c1c(-c2ccccc2)c(-c2ccccc2)nc2ccccn12 |  |  | Non-toxic | 8.5% | 
COc1ccc(-c2c(-c3ccccc3)nc3ccccn3c2=O)cc1OC |  |  | Non-toxic | 12% | 
COc1ccc(-c2nc3ccccn3c(=O)c2-c2ccccc2)cc1OC | Non-toxic | Non-toxic | Non-toxic | 37% | Activity (HUVEC [6]): Non-toxic; Activity (HUVEC [7]): Non-toxic; Activity (HUVEC [8]): Non-toxic; Activity (HUVEC [9]): Non-toxic; inhibition (Homo sapiens [10]): Active; Activity (HUVEC [11]): Non-toxic; inhibition (Homo sapiens [12]): Active; inhibition (Homo sapiens [13]): Dose-dependent effect; inhibition [14]: inactive; inhibition (HUVEC [15]): Active; inhibition (Homo sapiens [16]): Active; inhibition [17]: inactive; inhibition (HUVEC [5]; Homo sapiens): Dose-dependent effect; inhibition (Homo sapiens [18]): Active; inhibition [19]: Active; inhibition [20]: Active; Activity (HUVEC [21]): Non-toxic; inhibition (Homo sapiens [22]): Dose-dependent effect
COc1ccc(-c2nc3ccccn3c(=O)c2-c2ccccc2)cc1 |  |  | Non-toxic | 8.9% | 
COc1ccc(-c2c(-c3ccccc3)nc3ccccn3c2=O)cc1 |  |  | Non-toxic | 12% | 
COc1ccc(-c2c(-c3ccc(OC)c(OC)c3)nc3ccccn3c2=O)cc1 |  |  | Non-toxic | 10.3% | 
O=c1c(O)c(-c2ccc(O)c(O)c2)oc2cc(O)cc(O)c12 [QUERCETIN] | Toxic | Toxic |  |  | Activity (HUVEC [3]): Toxic
COc1ccc(-c2nc3ccccn3c(=O)c2-c2ccc(OC)c(OC)c2)cc1 |  |  | Non-toxic | 15% | 
COc1ccc(-c2nc3ccccn3c(=O)c2-c2ccc(OC)cc2)cc1 |  |  | Non-toxic | 9.6% | 
